The source of these data is ChEMBL document CHEMBL3102784, “Salicylanilide diethyl phosphates: synthesis, antimicrobial activity and cytotoxicity” (Bioorg Med Chem, 2014).

≈ marks a conversion by molar mass, not a printed value.

Assay type in all cases: functional
For test [1], the system named is Staphylococcus aureus. Description: Antibacterial activity against methicillin-resistant Staphylococcus aureus H 5996/08 after 24 hrs by broth microdilution method. The note with it: H 5996/08, 24 h. An outline of the steps:
(§1)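 Broth microdilution in Mueller–Hinton broth, compounds dissolved in DMSO, tested over a dilution series from 500 downward. MIC taken as ≥95% growth reduction (IC95) versus drug-free control. Benzylpenicillin comparator. Readings at 24 and 48 h.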
(Dilution methods test growth across graded concentrations, often in twofold steps.)

Test [2] deals with Staphylococcus aureus. Description: Antibacterial activity against methicillin-resistant Staphylococcus aureus H 5996/08 after 48 hrs by broth microdilution method. The note with it: H 5996/08, 48 h. An outline of the steps: as §1
For test [3], the system named is Staphylococcus epidermidis. Nature of the test: Antibacterial activity against Staphylococcus epidermidis H 6966/08 after 24 hrs by broth microdilution method. The conditions noted are these: H 6966/08, 24 h. Put shortly:
as §1

In test [4] the test system is Staphylococcus aureus. Nature of the test: Antibacterial activity against Staphylococcus aureus CCM 4516/08 after 48 hrs by broth microdilution method. The conditions noted are these: CCM 4516/08, 48 h. An outline of the steps:
as §1

The test system of test [5] is Staphylococcus aureus. Nature of the test: Antibacterial activity against Staphylococcus aureus CCM 4516/08 after 24 hrs by broth microdilution method. The conditions noted are these: CCM 4516/08, 24 h. Put shortly: as §1
Test [6] deals with Staphylococcus epidermidis. Description: Antibacterial activity against Staphylococcus epidermidis H 6966/08 after 48 hrs by broth microdilution method. The conditions noted are these: H 6966/08, 48 h. An outline of the steps:
as §1

For test [7], the system named is Mycobacterium tuberculosis. Nature of the test: Antimycobacterial activity against Mycobacterium tuberculosis H37Rv My 331/88 after 14 days. The conditions noted are these: H37Rv My 331/88, 336 h. An outline of the steps:
(§2)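 Micromethod MIC in Šula's semisynthetic medium at 37 °C. Compounds added in DMSO at 1000 down to 0.032 µmol/L. Isoniazid standard in sterile water at 0.5–250 µmol/L. Inocula: H37Rv 10^3, M. avium 10^5, M. kansasii 10^4. Read at 14 and 21 d, plus 7 d for M. kansasii.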

Test [8] concerns Mycobacterium tuberculosis. Nature of the test: Antimycobacterial activity against Mycobacterium tuberculosis H37Rv My 331/88 after 21 days. The note with it: H37Rv My 331/88, 504 h. Put shortly: as §2
For test [9], the system named is Mycobacterium kansasii. Description: Antimycobacterial activity against Mycobacterium kansasii My 235/80 after 21 days. The conditions noted are these: My 235/80, 504 h. Put shortly:
as §2

Test [10] deals with Mycobacterium kansasii. Description: Antimycobacterial activity against Mycobacterium kansasii My 235/80 after 14 days. The note with it: My 235/80, 336 h. Put shortly:
as §2

Test [11] relates to Mycobacterium avium. Nature of the test: Antimycobacterial activity against isoniazid, rifampicin, ethambutol and ofloxacin-resistant Mycobacterium avium My 330/88 after 21 days. The conditions noted are these: My 330/88, 504 h. Put shortly: as §2
Test [12] concerns Mycobacterium kansasii. Description: Antimycobacterial activity against Mycobacterium kansasii 6509/96 after 7 days. The note with it: 6509/96, 168 h. An outline of the steps: as §2
The test system of test [13] is Mycobacterium kansasii. Nature of the test: Antimycobacterial activity against Mycobacterium kansasii My 235/80 after 7 days. The conditions noted are these: My 235/80, 168 h. Put shortly:
as §2

In test [14] the test system is Mycobacterium kansasii. Nature of the test: Antimycobacterial activity against Mycobacterium kansasii 6509/96 after 14 days. The note with it: 6509/96, 336 h. Put shortly:
as §2

Test [15] concerns Mycobacterium avium. Description: Antimycobacterial activity against isoniazid, rifampicin, ethambutol and ofloxacin-resistant Mycobacterium avium My 330/88 after 14 days. The note with it: My 330/88, 336 h. Put shortly: as §2
Test [16] relates to Mycobacterium kansasii. Nature of the test: Antimycobacterial activity against Mycobacterium kansasii 6509/96 after 21 days. The conditions noted are these: 6509/96, 504 h. Put shortly: as §2
Test [17] deals with Candida albicans. Description: Antifungal activity against Candida albicans ATCC 44859 after 48 hrs by broth microdilution method. The note with it: ATCC 44859, 48 h. Put shortly:
(§3)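 Broth microdilution in RPMI 1640 with glutamine, fluconazole as reference. For yeasts, MIC is ≥80% growth reduction (IC80) versus control. For filamentous fungi, the value is expressed as IC50. Readings at 24 and 48 h.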

Test [18] concerns Pichia kudriavzevii. Description: Antifungal activity against Candida krusei E28 after 48 hrs by broth microdilution method. The conditions noted are these: E28, 48 h. Put shortly:
as §3

Test [19] deals with Lichtheimia corymbifera. Description: Antifungal activity against Absidia corymbifera 272 after 24 hrs by broth microdilution method. The note with it: Lichtheimia corymbifera, 272, 24 h. An outline of the steps: as §3
For test [20], the system named is Trichosporon asahii. Nature of the test: Antifungal activity against Trichosporon asahii 1188 after 48 hrs by broth microdilution method. The conditions noted are these: Trichosporon asahii, 1188, 48 h. Put shortly:
as §3

For test [21], the system named is Candida albicans. Nature of the test: Antifungal activity against Candida albicans ATCC 44859 after 24 hrs by broth microdilution method. The conditions noted are these: ATCC 44859, 24 h. An outline of the steps: as §3
Test [22] deals with Pichia kudriavzevii. Description: Antifungal activity against Candida krusei E28 after 24 hrs by broth microdilution method. The note with it: E28, 24 h. Put shortly: as §3
Test [23] has as its system Trichosporon asahii. Description: Antifungal activity against Trichosporon asahii 1188 after 24 hrs by broth microdilution method. The note with it: Trichosporon asahii, 1188, 24 h. Put shortly: as §3
Test [24] relates to Trichophyton mentagrophytes. Description: Antifungal activity against Trichophyton mentagrophytes 445 after 120 hrs by broth microdilution method. The conditions noted are these: Trichophyton mentagrophytes, 445, 120 h. An outline of the steps: (§4)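 Filamentous dermatophyte tested by broth microdilution in RPMI 1640 with glutamine, fluconazole as reference. Value expressed as IC50 relative to growth control. Read at 72 and 120 h.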

Test [25] concerns Lichtheimia corymbifera. Description: Antifungal activity against Absidia corymbifera 272 after 48 hrs by broth microdilution method. The conditions noted are these: Lichtheimia corymbifera, 272, 48 h. Put shortly: as §3
Test [26] concerns Aspergillus fumigatus. Nature of the test: Antifungal activity against Aspergillus fumigatus 231 after 48 hrs by broth microdilution method. The conditions noted are these: Aspergillus fumigatus, 231, 48 h. An outline of the steps: as §3
Test [27] has as its system Aspergillus fumigatus. Description: Antifungal activity against Aspergillus fumigatus 231 after 24 hrs by broth microdilution method. The note with it: Aspergillus fumigatus, 231, 24 h. An outline of the steps:
as §3

Test [28] deals with Trichophyton mentagrophytes. Nature of the test: Antifungal activity against Trichophyton mentagrophytes 445 after 72 hrs by broth microdilution method. The note with it: Trichophyton mentagrophytes, 445, 72 h. An outline of the steps: as §4

As to `CC1(C)S[C@@H]2[C@H](NC(=O)Cc3ccccc3)C(=O)N2[C@H]1C(=O)O` [PENICILLIN G], the MIC95 stood at 62.5 µM (≈ 20.9 µg/mL) against Staphylococcus aureus [1]; 125 µM (≈ 41.8 µg/mL) against Staphylococcus aureus [2]; 250 µM (≈ 83.6 µg/mL) in test [3]; 0.98 µM (≈ 0.328 µg/mL) in the test on Staphylococcus aureus [4]; 0.98 µM (≈ 0.328 µg/mL) against Staphylococcus aureus [5]; 250 µM (≈ 83.6 µg/mL) in test [6].
For the compound `Nc1ccc(C(=O)O)c(O)c1` [AMINOSALICYLIC ACID], the MIC (in general, the smallest concentration in the dilution series that meets the test's criterion for growth inhibition) is 62.5 µM (≈ 9.57 µg/mL) in test [7]; 62.5 µM (≈ 9.57 µg/mL) in test [8]; > 1000 µM in the test on Mycobacterium kansasii [9]; 1000 µM (≈ 153 µg/mL) against Mycobacterium kansasii [10]; 125 µM (≈ 19.1 µg/mL) in the test with Mycobacterium avium [11]; 32 µM (≈ 4.9 µg/mL) in the test with Mycobacterium kansasii [12]. The MIC with Mycobacterium kansasii [13] turned out to be 125 µM (≈ 19.1 µg/mL); in the test with Mycobacterium kansasii [14] it was 125 µM (≈ 19.1 µg/mL); against Mycobacterium avium [15], 32 µM (≈ 4.9 µg/mL); in the test on Mycobacterium kansasii [16] it was 500 µM (≈ 76.6 µg/mL).
With `OC(Cn1cncn1)(Cn1cncn1)c1ccc(F)cc1F` [FLUCONAZOLE], the MIC80 – broadly, an inhibitory concentration at the 80% level, which refers to growth in some studies and to a panel of isolates in others – with Candida albicans [17] was 2 µM (≈ 0.613 µg/mL); in the test with Pichia kudriavzevii [18], > 50 µM; with Trichosporon asahii [20], 9 µM (≈ 2.76 µg/mL); in the test with Candida albicans [21] it was 1 µM (≈ 0.306 µg/mL); in the test with Pichia kudriavzevii [22], > 50 µM; against Trichosporon asahii [23], 4 µM (≈ 1.23 µg/mL). Further, the MIC50 (usually the lowest concentration that inhibits either 50% of growth or 50% of the strains tested, depending on the study) is > 50 µM in the test on Lichtheimia corymbifera [19]; 26 µM (≈ 7.96 µg/mL) in [24]; > 50 µM in the test with Lichtheimia corymbifera [25]; > 50 µM in the test on Aspergillus fumigatus [26]; > 50 µM in the test with Aspergillus fumigatus [27]; 17 µM (≈ 5.21 µg/mL) in [28].
As to `NNC(=O)c1ccncc1` [ISONIAZID], the MIC is 0.5 µM (≈ 0.0686 µg/mL) in [7]; 1 µM (≈ 0.137 µg/mL) in test [8]; > 250 µM against Mycobacterium kansasii [9]; > 250 µM in the test with Mycobacterium kansasii [10]; > 250 µM against Mycobacterium avium [11]; 2 µM (≈ 0.274 µg/mL) against Mycobacterium kansasii [12]. Also, the minimal inhibitory concentration (MIC) was > 250 µM with Mycobacterium kansasii [13], 4 µM (≈ 0.549 µg/mL) in the test with Mycobacterium kansasii [14], 250 µM (≈ 34.3 µg/mL) with Mycobacterium avium [15] and 4 µM (≈ 0.549 µg/mL) with Mycobacterium kansasii [16].
